# Measured values collected from several papers.
Structure (SMILES),technique,species,medium,route,dose,setting,half-life [h]
Oc1c(Br)cc(Cl)c2cccnc12,,Sprague-Dawley rat,plasma,subcutaneous,10 mg/kg,,5.6
CNCc1cc(-c2ccccc2F)n(S(=O)(=O)c2cccnc2)c1,,male Sprague-Dawley rat,plasma,oral,10 mg/kg,,1
CC(C)(O)[C@H]1CC[C@H](Nc2ccc3ncc(-c4cccc(C(F)(F)F)c4)n3n2)CC1,,female Sprague-Dawley rat,plasma,oral,40 mg/kg,,4.1
O=c1[nH]cc(F)c(=O)[nH]1,,Sprague-Dawley rat,plasma,oral,20 mg/kg,,1.81
N#Cc1[nH]nnc1-c1csc(-c2ccc(Cl)cc2)n1,,male Sprague-Dawley rat,plasma,oral,10 mg/kg,,2.9
CCNC(=O)c1nc(-c2ccc3[nH]c(-c4nc(C)no4)cc3c2)c(C)[nH]1,,Sprague-Dawley rat,plasma,intravenous,1 mg/kg,,0.9
CCc1cc(C(=O)NC)c2nccc(N3CCc4c(cc(Cn5ccnc5)cc4-c4cn(C)nc4C(F)(F)F)C3=O)c2c1,,male Sprague-Dawley rat,plasma,oral,50 mg/kg,single dose,3.8
Oc1c(-n2ccnn2)cnn1-c1cc(N2CCOCC2)ncn1,,male rat,plasma,intravenous,5 mg/kg,,3.1
N#Cc1ccc(Nc2nc(N)cc(Oc3c(F)cc(-c4ccc(C#N)cc4)cc3F)n2)cc1,,Sprague-Dawley rat,plasma,oral,5 mg/kg,,3.31
O=C(Nc1ccc(C(F)(F)F)cc1)N1CCC(Cc2cccc(Oc3ccc(C(F)(F)F)cn3)c2)CC1,,male Sprague-Dawley rat,blood,oral,1 mg/kg,,7.2
O=C(O)/C=C/c1ccc(O)c(O)c1,HPLC,Wistar rat,plasma,oral,,,0.33
Cc1cnc(N2CC3(CCOCC3)C2)c(C(=O)Nc2ccc(C(=O)N3CCc4cc(C(=O)Nc5c(C)cccc5F)sc4-c4ccccc43)cc2)c1,,rat,plasma,inhaled,2.7 mg/kg,single dose,3.4
COc1nc(-c2cc(C)c(N[C@@H](C)c3cc(F)cc(F)c3)nn2)ccc1-n1cnc(C)c1,,male Sprague-Dawley rat,plasma,oral,5 mg/kg,single dose,2.2
COc1cc2c3c(n(CCCN4CCOCC4)c(=O)c2cc1OC)-c1cc2c(cc1C3=O)OCO2,,male Fischer 344 rat,plasma,intravenous,24 mg/m²,single dose,3.6
COc1ccc2c(=O)n(C)c(-c3ccccc3)nc2c1,,male Sprague-Dawley rat,plasma,oral,10 mg/kg,,0.74
Nc1ncn([C@H]2C[C@H](O)[C@@H](CO)O2)c(=O)n1,,male Wistar rat,plasma,intravenous,21 µmol/kg,,2.43
N#Cc1[nH]nnc1-c1cc(Cl)cc(/C=C/c2cccc(C(F)(F)F)c2)c1,,male Sprague-Dawley rat,plasma,oral,10 mg/kg,,2.9
CC[C@H](C)[C@H](NC(=O)[C@H](Cc1ccccc1)NC(=O)[C@H](CCC(=O)O)NC(=O)[C@H](CCCNC(=N)N)NC(=O)[C@H](C)NC(=O)[C@H](C)NC(=O)[C@H](CCC(N)=O)NC(=O)[C@H](CCC(=O)O)NC(=O)[C@H](CCC(=O)O)NC(=O)[C@H](CC(C)C)NC(=O)[C@H](Cc1ccc(O)cc1)NC(=O)[C@H](CO)NC(=O)[C@H](CO)NC(=O)[C@@H](NC(=O)[C@H](CC(=O)O)NC(=O)[C@H](CO)NC(=O)[C@@H](NC(=O)[C@H](Cc1ccccc1)NC(=O)[C@@H](NC(=O)CNC(=O)[C@H](CCC(=O)O)NC(=O)[C@H](C)NC(=O)CCc1c[nH]cn1)[C@@H](C)O)[C@@H](C)O)C(C)C)C(=O)N[C@@H](C)C(=O)N[C@@H](Cc1c[nH]c2ccccc12)C(=O)N[C@@H](CC(C)C)C(=O)N[C@H](C(=O)N[C@@H](CCCNC(=N)N)C(=O)NCC(=O)N[C@@H](CCCNC(=N)N)C(=O)N[C@@H](CCCCNC(=O)COCCOCCNC(=O)COCCOCCNC(=O)CC[C@H](NC(=O)CCCCCCCCCCCCCCCCC(=O)O)C(=O)O)C(=O)O)C(C)C,,rat,plasma,subcutaneous,20 nmol/kg,,13
C[C@H](Nc1ncnc2[nH]cnc12)c1cc2cccc(Cl)c2c(=O)n1-c1ccccc1,,male Wistar rat,plasma,oral,25 mg/kg,single dose,0.82
CCOC(=O)[C@@]12C[C@@H]1[C@@H](n1ccc3c(NC)nc(C#Cc4ccc(Cl)s4)nc31)[C@H](O)[C@@H]2O,,male Sprague-Dawley rat,plasma,intravenous,0.5 mg/kg,,1.31
COCCOC(=O)C1=C(C)NC(C)=C(C(=O)OC(C)C)C1c1cccc([N+](=O)[O-])c1 (stereo not shown),,male Sprague-Dawley rat,plasma,intravenous,3 mg/kg,,6.7
COc1ccc2c(Cc3ccccc3F)c3n(c(=O)c2c1OC)CCc1cc2c(cc1-3)OCO2,,rat,plasma,intravenous,5 mg/kg,,3.07
CCc1cc(OC)c2nccc(N3CCc4c(cc(Cn5ccnc5)cc4-c4cn(C)nc4C(F)(F)F)C3=O)c2c1,,male Sprague-Dawley rat,plasma,oral,50 mg/kg,,1.3
Cc1c(-c2ccccc2)cccc1N1C(=O)c2cc(CN[C@H](C(=O)O)C(C)O)c(OCc3cccc(C#N)c3)cc2C1=O (stereo partly shown),,Sprague-Dawley rat,plasma,oral,50 mg/kg,,4.33
O=C(Nc1cc(F)c(F)c(F)c1)c1ccc(F)c(S(=O)(=O)NCc2cccc(B(O)O)c2)c1,,male Sprague-Dawley rat,plasma,oral,20 mg/kg,,1.08
